High-throughput results as filed in PubChem BioAssay.
Sampled rows, rich in hits. Any-hit rate of the full collection: about 1.3%.
VLA-4 inh: inhibition in human VLA-4 binding assay, primary screen, VLA-4 allosteric modulator project, MLPCN library, flow cytometry, VLA-4 expressing cells. Integrin alpha-4 (Homo sapiens), P13612. ligand binding flow cytometry. inhibition, % (about 7 µM as worked out from the volumes in the protocol). 330,000 compounds, 0.2% hits. AID 2557, 2010; in the data active = inhibition above about 50%
procasp7 counter: procaspase-7 activators, primary screen, counter-screen for procaspase-3 activator project, biochemical, absorbance, HTS, human; recombinant procaspase-7, Ac-DEVD-pNA absorbance 405 nm; D23A/D198A/D206A triple mutant, cannot self-cleave; scale: DMSO 0, 5 µM enzyme 100; 330,000 compounds, 0.093% hits; activation, % at 8.5 µM; Caspase-7 (Homo sapiens), P55210;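 active = percent activation above the screen-wide mean plus 3 SD, cut at about 25% in these data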
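Test system: Procaspase-7 triple mutant (PC-7 D3A). Also added: Ac-DEVD-pNA substrate, 400 µM as added. Schedule: 1 h enzyme–compound preincubation and 2 h substrate reaction, both 25 °C. Signal: p-Nitroaniline absorbance at 405 nm, read at 0 and 120 min. Control set: low DMSO alone, high DMSO plus 5 µM PC-7.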
GASC-1 inh: inhibitors of GASC-1 histone demethylase, primary screen, biochemical, fluorescence, DELFIA europium; inhibition, % at 2.35 µM; Lysine-specific demethylase 4C (Homo sapiens), Q9H3R0; GST-JMJD2C(1-420) H3K9me3 demethylation; AID 2099, 2009; 330,000 compounds, 0.069% hits;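 active = more than half of a compound's replicate wells show inhibition beyond 50%, single wells judged on their own value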;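 also: signal counts dimethyl H3K9 product captured on neutravidin plate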
GRK2 aptamer HTS: compounds blocking aptamer binding on GRK2 – biochemical, human GRK2, bead flow cytometry, HTS, primary screen; AID 488847, 2010; 330,000 compounds, 0.59% hits; inhibition of aptamer binding, % at 10 µM; FAM-aptamer displacement from GRK2;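 active = inhibition of aptamer binding above 40%, roughly 3 SD of noise, on plates passing a quality check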;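 also: median bead fluorescence of bound FAM aptamer so fluorescent compounds give negative values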
proCasp3 act: activators of human procaspase-3 D3A mutant, primary screen, biochemical, absorbance, PC-3 D3A mutant, single concentration. Caspase-3 (Homo sapiens), P42574. recombinant procaspase-3 D3A, Ac-DEVD-pNA absorbance 405 nm. activation, % at 8.5 µM. 330,000 compounds, 0.11% hits. AID 463141, 2010;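 active = activation above the mean of all tested compounds plus 3 SD, cut at about 21% in these data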
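Assay system: Autoprocessing-dead procaspase-3 D3A mutant enzyme; also added: Ac-DEVD-pNA; doses: one concentration, 8.5 µM nominal, 0.8% DMSO; times: 1 h compound preincubation, 2 h substrate hydrolysis at 25 °C; technique: 405 nm absorbance of p-nitroaniline, reads at 0 and 120 min; measure: % activation between DMSO and enzyme-spiked controls; repeats: single replicate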
Hep lipid drop: inhibitors of hepatocyte lipid droplet formation, primary screen, imaging, high-throughput imaging, BODIPY stain. AML12 mouse hepatocytes, oleate lipid droplets. inhibition, % at 6.5 µM. AID 1656, 2009. 240,000 compounds, 0.4% hits;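 active = lipid droplet intensity inhibited by at least 50%, with more than 500 cells counted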
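Assay system: AML12 mouse liver cells | Compound dosing: One dose, 6.5 µM compound | Read-out basis: Droplet intensity reduction, % inhibition | Measured by: Fluorescence imaging, 20x objective, two fields per well | Schedule: Overnight treatment with compound plus oleate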
GRK2 inh confirm: GRK2 aptamer-displacing inhibitors, retest, confirmation, biochemical, cherry pick 1, bead flow cytometry; bead-bound GRK2, FAM-aptamer displacement; 2,000 compounds, 4% hits; aptamer displacement, % at 10 µM; shares compounds with GRK2 aptamer HTS;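 active = aptamer displacement above 40%, near three times the noise of non-fluorescent compounds, on plates passing quality checks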;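 also: negative values mostly reflect intrinsic compound fluorescence rather than true enhancement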
FAM quench CP1: counter-screen for GRK2 aptamer inhibitors: fluorescent aptamer quenchers; shares compounds with GRK2 aptamer HTS; fluorescence response (% of DMSO), % at 10 µM; Carboxyfluorescein RNA aptamer on beads, flow cytometry quenching; stronger effect = lower value; AID 504580; 2,000 tested, under 10 active;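 active = compounds that quench the bead-bound fluorescent RNA probe, cutting fluorescence to under half of the solvent control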;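 also: counterscreen run without GRK2 so only probe quenching by compound is measured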
GRK2 CP2: GRK2 aptamer-displacing inhibitors, hit retest, confirmation, biochemical, cherry pick 2, bead flow cytometry. inhibition of aptamer binding, % at 10 µM. AID 504782, 2011. shares compounds with GRK2 aptamer HTS. 360 tested, under 10 active. bead-bound GRK2, FAM-aptamer displacement;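 active = inhibition of aptamer binding above 40%, about triple the noise seen with nonglowing compounds, on plates passing quality control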;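 also: negative values mostly come from compounds that fluoresce themselves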
FAM quench CP2: counter-screen for GRK2 binding hits: quenchers of fluorescent RNA aptamer. shares compounds with GRK2 aptamer HTS. carboxyfluorescein RNA aptamer beads, flow cytometry quenching; stronger effect = lower value. fluorescence response vs DMSO, % at 10 µM. 360 tested, under 10 active;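 active = response vs DMSO under 50%, meaning signal dropped by over half, treated as fluorescence quencher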;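 also: labelled aptamer on streptavidin beads without GRK2 as a quench counter-screen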
Each line names hits and unclear results; the compound was inactive in the other large screens (follow-up assays come after a bar, where shown).

Cc1ccc(-c2nnc3ccc(SCC(=O)NCc4ccco4)nn23)cc1	none
O=C(Nc1ccc(CN2CCCCC2)cc1)Nc1ccccc1Cl	none
CCOc1cc(N2CCOCC2)c(OCC)cc1NC(=O)c1cc(S(=O)(=O)N2CCOCC2)ccc1C	none (no result: Hep lipid drop) | GRK2 inh confirm inactive | FAM quench CP1 inactive
O=S(=O)(Oc1ccc(C(=S)N2CCOCC2)cc1)c1ccc(Cl)cc1	GRK2 aptamer HTS 99.0 | GRK2 inh confirm inactive | FAM quench CP1 inactive
C=CCn1c(NC(=O)c2ccccc2Cl)c(C#N)c2nc3ccccc3nc21	GRK2 aptamer HTS 43 (no result: Hep lipid drop) | GRK2 inh confirm inactive | FAM quench CP1 inactive
COc1ccc(NC(=O)CNCc2ccc(Cl)cc2)cc1S(=O)(=O)N1CCOCC1	none (no result: Hep lipid drop)
Cc1ccccc1C(=O)NCCc1nnc(SCC(=O)Nc2nc(-c3ccccc3)cs2)n1C	GRK2 aptamer HTS 55.0 | GRK2 inh confirm inactive | FAM quench CP1 inactive
Nc1c(C(=O)NCCc2ccccc2)nnn1Cc1ccc(Br)cc1F	GRK2 aptamer HTS 50.0 | GRK2 inh confirm inactive | FAM quench CP1 inactive
COc1ccc(CC(=O)NCc2ccc3c(c2)cc(C)n3C)cc1	GRK2 aptamer HTS 67 | GRK2 inh confirm inactive | FAM quench CP1 inactive
Cc1nn(Cc2c(F)c(F)c(F)c(F)c2F)c(C)c1NC(=O)c1ccc(COc2ccccc2Cl)o1	none (no result: Hep lipid drop) | GRK2 inh confirm inactive | FAM quench CP1 inactive
Cn1c(SCc2cccc(F)c2)nnc1-c1ccccn1	GRK2 aptamer HTS 58.0 (no result: Hep lipid drop) | GRK2 inh confirm inactive | FAM quench CP1 inactive
O=C(Cc1ccccc1)Nc1ccc(NC(=O)c2ccccc2)nc1	GRK2 aptamer HTS 41.0 | GRK2 CP2 inactive | FAM quench CP2 inactive
CCOc1cc(N2CCOCC2)c(OCC)cc1NC(=O)c1ccc(F)c(S(=O)(=O)N2CCOCC2)c1	none (no result: VLA-4 inh, procasp7 counter, GASC-1 inh, GRK2 aptamer HTS, proCasp3 act, Hep lipid drop) | GRK2 inh confirm inactive | FAM quench CP1 inactive
Cc1ccc2oc(C(=O)N(C)Cc3ccon3)c(C)c2c1	GRK2 aptamer HTS 92.0 | GRK2 inh confirm inactive | FAM quench CP1 inactive
CC(C)(C)n1nnnc1C(c1cccnc1)N1CCN(c2cccc(C(F)(F)F)c2)CC1 (stereo unspecified)	none
CNC(=O)c1ccc(Nc2nnc(C)c3ccccc23)cc1	none
COc1ccccc1N(C)S(=O)(=O)c1ccc(C(=O)NCC2CCCCC2)cc1	none (no result: GASC-1 inh, Hep lipid drop)
Cc1ccc(S(=O)(=O)Nc2ccc(N3CCOCC3)cc2)cc1C	none (no result: Hep lipid drop)
